Consider 27 variants from the RNAGym collection of RNA variant scans (doi:10.1101/gad.245936.114).

This sample holds only a part of the variants without activity.

The labels stand for the following.
B1: tRNA (parent)
chain: CUCUCGGUAGCCAAGUUGGUUUAAGGCGCAAGACUUUAAUUUAUCACUACGAAAUCUUGAGAUCGGGCGUUCGACUCGCCCCCGGGAGAUUUUUUCCUCGAGCAA

This series covers variants of B1. The experiment in a line: nonsense suppression (GFP-seq) (ratio to wild type); higher = more function; SUP4oc tRNA, yeast GFP reporter sort-seq. In a few lines: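 Yeast carrying genome-integrated SUP4oc tRNA variants from a library with ~3% random mutations were grown in raffinose/galactose medium with 80 mg/L adenine. Each strain also carried a galactose-driven GFP ochre reporter and RFP. Cells were sorted into GFP/RFP bins, and each bin was Illumina-sequenced (phred ≥30). Nonsense suppression (GFPSEQ) is the bin median GFP/RFP, weighted by each variant's estimated cell share per bin, relative to wild-type SUP4oc; variants needed ≥100 reads and ≥30 cells.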
Take CUCUCGGUAGCCAAGUUGGUUCAAGGCGCAAGACUUUAAUUUAUCACUACGAAAUCUUGAGACCGGGCGUUCGACUCGCCCCCGGGAGAUUUUUUCCUCGAGCAA: the nonsense suppression was found to be 1.2. Regarding CUCUCGGUAGCCAAGUUGGUUGAAGGCGCUAGACUUUAAUUUAUCACUACGAAAUCUUGAGAUCGGGCGUUCGACUCGCCCCCGGGAGAUUUUUUCCUCGAGCAA, the nonsense suppression was found to be 0.184. As for CUCUCGGUAGCCAAGUUGGUUGAAGGCGCGAGACUUUAAUUUAUCACUACGAAAUCUUGAGAUCGGGCGUUCGACUCGCCCCCGGGAGAUUUUUUCCUCGAGCAA, the figure is 0.781; as for CUCUCGGUAGCCAAGUUGGUUAAAGGCGCAAGACUUUAAUUUAUCACUACGAAAUCUUGAGAUCGGGCGUUCGACUCACCCCCGGGAGAUUUUUUCCUCGAGCAA, 0.283. Next, CUCUCGGUAGCCAAGUUGGUUAAAUGCGCAAGACUUUAAUUUAUCACUACGAAAUCUUGAGAUCGGGCGUUCGACUCGCCCCCGGGAGAUUUUUUCCUCGAGCAA: 0.0283; CUCUCGGUAGCCAAGUUGGUUCAAGGCGCAAGACUUUAAUUUAUCACUACGAAAUCUUGCAAUCGGGCGUUCGACUCGCCCCCGGGAGAUUUUUUCCUCGAGCAA: 0.176; CUCUCGGUAGCCAAGUUGGUUCAACGCGCAACACUUUAAUUUAUCACUACGAAAUCUUGAGCUGGGGCGUUCGACUCGCCCCCGGGAGAUUUUUUCCUCGAGCAA: at most 0.026. Next, CUCUCGGUAGCCAAGUUGGUUCAAGGCGCAAGACUUUAAUUUAUCACUACGAAAUCUUGAGAUCGGGCGUUCAACUCGCCCCCGGGAGAUUUUUUCCUCGAGCAA: 0.848; CUCUCGGUAGCCAAGUUGGUUAAAGGCGCAAGACUUUAAUUUAUCACUACGAAAUCUUGAGAUCGGGCGUUCGACUCGCCCCCGGUAGAUUUUUUCCUCGAGCAA: 0.033; CUCUCGGUAGCCAAGUUGGUUCAAGGCGCAAGACUUUAAUUUAUCACUACGAAAUCUUGAGAUCGGGCGUUCGACUCGCCCCCGGGGGAUUUUUUCCUCGAGCAA: 0.724. Take CUCUCGGUAGCCAAGUUGGUUCAAGGCGCAAGACUUUAAUUUAUCACUACGAAAUCUUGAGAUCGGGCGUUCGACUCCCCCCCGGGAGAUUUUUUCCUCGAGCAA: the nonsense suppression was determined as 0.195.

On to CUCUCGGUAGCCAAGUUGGUUCAAGGCGCAAGACUUUAAUUUAUCACUACGAAAUUUUGAGAUCGGGCGUUCGACUCGCCCCCGGGAGAUUUUUUCCUCGAGCAA, for which the nonsense suppression was 0.0509.

With CUCUCGGUAGCCAAGUUGGUUCAAGGCGCAAGGCUUUAAUUUAUCACUACGAAAUCUUAAGAUCGGGCGUUCGACUCGCCCCCGGGAGAUUUUUUCCUCGAGCAA, the nonsense suppression is at most 0.026. As for CUCUCGGUAGCCAAGUUGGUUGAAGGCGCAUGACUUUAAUUUAUCACUACGAAAUCUUGAGACCGGGCGUACGACUCGCCCCCGGGAGAUUUUUUCCUCGAGCAA, the figure is at most 0.026. As for CUCUCGGUAGCCAAGUUGGUUCAAGACGCAAGACUUUAAUUUAUCACUACGAAAUCGUGAGAUCGGGCGUUCGACUCGCCCCCGGGAGAUUUUUUCCUCGAGCAA, the figure is at most 0.026. For the variant CUCUCGGUAGCCAAGUUGGUUCAAGGCGCAAGACUUUAAUUUAUCACUACGAACUCUUGAGAUCGGGCGUUCGACUCGCCCCCGGGAGAUUUUUUCCUCGAGCAA, the nonsense suppression was determined as 1.2. As for CUCUCGGUAGCCAAGUUGGUUCAAGGCGCAAGACUUUAAUUUAUCACUACGAAUUCUUGAGAUCGGGCGUUCGACUCGCCCCCGGGAGAUUUUUUCCUCGAGCAA, the figure is 1.05. In the case of CUCUCGGUAGCCAAGUUGGUUCAAGGCGCAAGACUUUAAUUUAUCACUACGAAAUCUUGAGAUCGGGCGUUCGACCCGCCCCCGGGAGAUUUUUUCCUCGAGCAA, the nonsense suppression amounted to 1.02. As for CUCUCGGUAGCCAAGUUGGUUGAAGGCGCAAGACUUUAAUUUAUCACUACGAAUUCUUGAGAUCGGGCGUUCGACUCGCCCCCGGGAGAUUUUUUCCUCGAGCAA, the figure is 1.12; as for CUCUCGGUAGCCAAGUUGGUUAAAGGCGCAAGACUUUAAUUUAUCACUACGAAAUCUUGAGAUCGGGCGUUCAACUCGCCCCCGGGAGAUUUUUUCCUCGAGCAA, 0.325; as for CUCUCGGUAGCCAAGUUGGUUAAAGGCGCAAGACUUUAAUUUAUCACUACGAAAUCUUGAGAUCAGGCGUUCGACUCGCCCCCGGGAGAUUUUUUCCUCGAGCAA, 0.12. On to CUCUCGGUAGCCAAGUUGGUUCAAGGCGCAAGUCUUUAAUUUAUCACUACGAAAUCUUGAGAUCGGGCGUUCGACUCGCCCCCGGGAGAUUUUUUCCUCGAGCAA, for which the nonsense suppression was 0.202.

Take CUCUCGGUAGCCAAGUUGGUUCAACGCGCAAGACUUUAAUUUAUCACUACGAAAUCUUGAGAUCGGGCGUUCGACUCGCCCCCGGGAGAUUUUUUCCUCGAGCAA: the nonsense suppression was 0.0473. As for CUCUCGGUAGCCAAGUUGGUUCAAGGCGCAAGACUUUAAUUUAUCACUACGAAAUCUUGAGAUCGGGCGCUCAACUCGCCCCCGGGAGAUUUUUUCCUCGAGCAA, the nonsense suppression was at most 0.026. Next, CUCUCGGUAGCCAAGUUGGUUCAAGGCGCAAGACUUUAAUUUAUCACUACGAAAUCUUGAGAUCGGGCGUUCGACUCGCCCCCGGGAGAUUUUUUCCUCGAGCAA: 1.

For CUCUCGGUAGCCAAGUUGGUUGAAGGCGCAAGACUUUAAUUUAUCACUACGAAAUCUUGAGAUCGGGCGUUCGACUCGCCCCCGGGAGAUUUUUUCCUCGAGCAA, the nonsense suppression was 0.989.

Take CUCUCGGUAGCCAAGUUGGUUGAAGGCGCAAGACUUUAAUUUAUCACUACGAAAUCUUGCGAUCGGGCGUUCGACUCGCCCCCGGGAGAUUUUUUCCUCGAGCAA: the nonsense suppression stood at 0.175.
